Data on eight compounds can be found in ChEMBL document CHEMBL1133737, “Topoisomerase I-mediated antiproliferative activity of enantiomerically pure fluorinated homocamptothecins” (J Med Chem, 2000).

One experiment concerns A549. Kind of experiment: Cytotoxicity against A549 tumor cell line determined by WST-1 assay. It is filed as functional, cell-based. Conditions: Homo sapiens. An outline of the steps: (§1)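 Cells exposed to drug for 72 h; surviving cells measured colorimetrically with soluble tetrazolium WST-1. IC50 is the mean of triplicate determinations. HT29 and A549 sourced from ATCC. T24r was derived from T24 bladder carcinoma by prolonged exposure to vinorelbine, PE1001 and doxorubicin, and is multidrug resistant through Pg-P overexpression. A549 is resistant through MRP overexpression.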
(In general: Tetrazolium dyes change colour on reduction, which living cells bring about.)

The next experiment concerns T-24. The experiment can be described thus: Cytotoxicity against T24 tumor cell line determined by WST-1 assay. Conditions: Homo sapiens. Type of experiment: functional, cell-based. In short, it runs like this: as §1
The subject of a further experiment is HT-29. Kind of experiment: Cytotoxicity against HT-29 tumor cell line determined by WST-1 assay. The settings on record: Homo sapiens. Type of experiment: functional, cell-based. In short, it runs like this: as §1
Experiment [1] deals with T1, DNA topoisomerase 1 (Homo sapiens) (UniProt P11387).
T1 sequence (whole entry): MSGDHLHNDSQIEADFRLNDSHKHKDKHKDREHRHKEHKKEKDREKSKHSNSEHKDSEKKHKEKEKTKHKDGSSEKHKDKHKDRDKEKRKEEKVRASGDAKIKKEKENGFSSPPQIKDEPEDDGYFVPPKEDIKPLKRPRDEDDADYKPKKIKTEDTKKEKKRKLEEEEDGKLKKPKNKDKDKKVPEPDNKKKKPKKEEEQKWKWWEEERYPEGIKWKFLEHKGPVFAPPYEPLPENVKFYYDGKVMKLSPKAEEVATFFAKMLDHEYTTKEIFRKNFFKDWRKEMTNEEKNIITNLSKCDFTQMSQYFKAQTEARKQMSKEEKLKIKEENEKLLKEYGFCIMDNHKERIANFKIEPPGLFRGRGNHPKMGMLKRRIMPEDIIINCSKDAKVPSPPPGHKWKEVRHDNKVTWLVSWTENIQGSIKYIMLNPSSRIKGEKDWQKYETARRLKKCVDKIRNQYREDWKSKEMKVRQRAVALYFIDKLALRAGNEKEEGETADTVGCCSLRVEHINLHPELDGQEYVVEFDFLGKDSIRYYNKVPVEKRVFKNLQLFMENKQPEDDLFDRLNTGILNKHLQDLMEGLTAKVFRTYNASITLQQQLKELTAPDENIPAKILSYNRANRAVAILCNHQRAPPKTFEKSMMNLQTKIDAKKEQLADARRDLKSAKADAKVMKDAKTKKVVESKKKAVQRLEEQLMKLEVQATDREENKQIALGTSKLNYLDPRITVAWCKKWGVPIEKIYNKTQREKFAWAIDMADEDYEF
Kind of experiment: Stimulation of pKMp27 DNA cleavage by human DNA topoisomerase I in presence of 0.1 uM of compound. In short, it runs like this:
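Human Topo I incubated with supercoiled plasmid pKMp27 DNA and 0.1 µM drug. Products resolved on agarose gel containing ethidium bromide. Nicked DNA fraction quantified and stimulation calculated as (N−N0)/N0, where N and N0 are the nicked fractions with and without drug. Values compiled from quantitative analysis of three gels.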

`CC[C@@]1(O)CC(=O)OCc2c1cc1n(c2=O)Cc2cc3cccc(F)c3nc2-1`: the IC50 came to 130 nM in the experiment on A549, 22 nM in the experiment with T-24 and 190 nM with HT-29. Besides, in experiment [1], the Stimulation was determined as 7.3.
Consider `CC[C@@]1(O)CC(=O)OCc2c1cc1n(c2=O)Cc2cc3c(F)cccc3nc2-1`, for which the IC50 is 17 nM in the experiment with A549, 1.6 nM in the experiment on T-24 and 20 nM in the experiment on HT-29. In addition, in experiment [1], the Stimulation turned out to be 18.
The like results for `CC[C@@]1(O)CC(=O)OCc2c1cc1n(c2=O)Cc2cc3c(F)cc(F)cc3nc2-1` were, in that order, 1.9 nM, 0.32 nM, 10 nM and 30.
As for `CC[C@@]1(O)CC(=O)OCc2c1cc1n(c2=O)Cc2cc3ccccc3nc2-1` [HOMOCAMPTOTHECIN], the results for the IC50 with A549, in the experiment with T-24 and with HT-29 were 26 nM, 3.3 nM and 30 nM, respectively. The Stimulation in experiment [1] came to 21.
On to `CC[C@@]1(O)CC(=O)OCc2c1cc1n(c2=O)Cc2cc3ccc(F)cc3nc2-1`, for which the IC50 in the experiment on A549 was 2.9 nM; in the experiment on T-24, 0.17 nM; in the experiment on HT-29, 11 nM. The Stimulation in experiment [1] was 29.
Take `CC[C@@]1(O)CC(=O)OCc2c1cc1n(c2=O)Cc2cc3cc(F)ccc3nc2-1`: the IC50 with A549 turned out to be 22 nM; in the experiment on T-24, 4.5 nM; in the experiment with HT-29, 27 nM. Moreover, the Stimulation in experiment [1] was 17.
The corresponding values for `CC[C@@]1(O)CC(=O)OCc2c1cc1n(c2=O)Cc2cc3cc(F)c(F)cc3nc2-1` [DIFLOMOTECAN] are 3.4 nM, 0.4 nM, 8.4 nM and 32.
Consider `CC[C@@]1(O)C(=O)OCc2c1cc1n(c2=O)Cc2cc3ccccc3nc2-1` [CAMPTOTHECIN], for which the IC50 in the experiment on A549 worked out at 67 nM; in the experiment on T-24, 88 nM; in the experiment with HT-29, 80 nM. Moreover, the Stimulation in experiment [1] was 8.2.

The IC50 is the point on the concentration scale where inhibition reaches its midpoint. A higher IC50 goes with weaker potency.
